Experimental data as given in ChEMBL document CHEMBL4725346, “Syntheses and Evaluation of New Bisacridine Derivatives for Dual Binding of G-Quadruplex and i-Motif in Regulating Oncogene c-myc Expression” (J Med Chem, 2020).
The source made the active and inactive calls. The calls are words filed in the database; no cut-off is given here.

Tests used:
Quadruplex DNA [1] = assay: Binding affinity to c-myc promoter G-quadruplex/i-motif in human SiHa cells assessed as reduction in c-myc expression at 5 uM incubated for 24 hrs by Western blot analysis; type: cell-based; set-up: scale not given: the % may be the effect or the level left
[2] = Toxicity in BALB/c nude mouse xenografted with human SiHa cells assessed as effect on liver weight at 15 mg/kg, ip administered once per 2 days for 18 days; type: organism-based; conditions: in vivo, 432 h, time 18 day
Procedure, shortened: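 SiHa tumour fragments passaged from donor mice implanted in the underarm of female BALB/c nude mice (six per group). Compound given at 15 mg/kg ip once every two days for 18 days, with saline and cisplatin 0.2 mg/kg control groups. Body weight recorded every two days; at day 18 mice were sacrificed and organs weighed.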

Quadruplex DNA [3] = assay: Stabilization of c-myc promoter G-quadruplex DNA Pu27 (unknown origin) by 1H NMR spectra analysis; type: nucleic-acid assay
Procedure, shortened: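 1D ¹H NMR titration with water suppression at 25 °C on a 600 MHz spectrometer. DNA at 0.5 mM in 10% D₂O/90% H₂O: Pu27 in 10 mM Tris-HCl pH 7.4, Py33 in 1× BPES pH 6.4. Annealed at 95 °C for 5 min before titration; ligand stock in d₆-DMSO.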

SiHa [4] = assay: Induction of apoptosis in human SiHa cells assessed as increase in cleaved caspase-9 level incubated for 24 hrs by Western blot analysis; type: functional, cell-based; conditions: dose microM 0.6-2.4, time 24.0 hrs
[5] = Binding affinity to 5'-biotin labeled c-myc promoter i-motif DNA Py33 (unknown origin) by surface plasmon resonance method
Procedure, shortened: (§1)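 SPR: 5'-biotin DNA diluted to 1 μM and captured (1000 RU) on a sensor chip, with a blank cell as reference. Running buffers: Py33 in 20 mM MES pH 5.8, 100 mM KCl, 0.05% Tween-20; Pu27 and duplex in 50 mM Tris-HCl pH 7.4, 100 mM KCl. Six ligand concentrations serially diluted from DMSO stock. Association 260 s, dissociation 300 s at 25 °C; NaOH regeneration; blank sensorgrams subtracted.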

Quadruplex DNA [6] = assay: Binding affinity to c-myc promoter G-quadruplex/i-motif in human SiHa cells assessed as reduction in c-myc mRNA level incubated for 24 hrs by qRT-PCR analysis; type: cell-based; conditions: dose microM 0.625-2.5, time 24.0 hrs
Procedure, shortened: (§2)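 SiHa cells at 0, 0.625, 1.25 and 2.5 μM for 24 h; DMSO control. Total RNA extracted with TRIzol. 1.5 μg RNA reverse-transcribed with oligo dT18 and M-MLV (42 °C 60 min). PCR of 30 cycles (95/58/72 °C), products run on 1.2% agarose. β-actin as internal control; three repeats.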

SiHa [7] = assay: Induction of apoptosis in human SiHa cells assessed as late apoptotic cells at 2.4 uM after 24 hrs by annexin V/FITC-propidium iodide staining-based flow cytometric method ( Rvb = 0.4%); type: functional
SiHa [8] = assay: Induction of apoptosis in human SiHa cells assessed as decrease in caspase-7 level incubated for 24 hrs by Western blot analysis; type: functional, cell-based; conditions: dose microM 0.6-2.4, time 24.0 hrs
SiHa [9] = assay: Induction of cell cycle arrest in human SiHa cells assessed as accumulation of cells at S phase at 0.15 uM after 24 hrs by propidium iodide staining based flow cytometry (reference value: 17.74%); type: functional
SiHa [10] = assay: Induction of apoptosis in human SiHa cells assessed as increase in cleaved caspase-7 level incubated for 24 hrs by Western blot analysis; type: functional, cell-based; conditions: dose microM 0.6-2.4, time 24.0 hrs
SiHa [11] = assay: Induction of cell cycle arrest in human SiHa cells assessed as accumulation of cells at S phase at 0.60 uM after 24 hrs by propidium iodide staining based flow cytometry (reference value: 17.74%); type: functional; conditions: dose 0.6 µM
Quadruplex DNA [12] = assay: Binding affinity to c-myc promoter G-quadruplex/i-motif in human SiHa cells assessed as reduction in c-myc mRNA level at 1.25 uM incubated for 24 hrs by qRT-PCR analysis; type: cell-based; set-up: scale not given: the % may be the effect or the level left; procedure, shortened: as §2
SiHa [13] = assay: Induction of cell cycle arrest in human SiHa cells assessed as accumulation of cells at G2/M phase at 0.15 uM after 24 hrs by propidium iodide staining based flow cytometry (reference value: 29.71%); type: functional
dsDNA = assay: Binding affinity to 5'-biotin labeled duplex DNA (unknown origin) by surface plasmon resonance method; type: nucleic-acid assay; procedure, shortened: as §1
[14] = Binding affinity to 5'-biotin labeled c-myc promoter i-motif DNA Py33 (unknown origin) by UV titration method
Quadruplex DNA [15] = assay: Binding affinity to c-myc promoter G-quadruplex/i-motif in human SiHa cells assessed as reduction in c-myc expression at 2.5 uM incubated for 24 hrs by Western blot analysis; type: cell-based; set-up: scale not given: the % may be the effect or the level left
Procedure, shortened: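 SiHa cells treated 24 h at 0, 0.625, 1.25 and 2.5 μM, then lysed in buffer with 1 mM PMSF. Protein measured by BCA, equal loads run on 8% gel and blotted to PVDF. Probed with anti-c-MYC and anti-β-actin (loading control), HRP anti-rabbit secondary, chemiluminescence read-out.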

SiHa [16] = assay: Induction of apoptosis in human SiHa cells assessed as early apoptotic cells at 2.4 uM after 24 hrs by annexin V/FITC-propidium iodide staining-based flow cytometric method ( Rvb = 0.3%); type: functional
[17] = Stabilization of 5'-FAM/3'-TAMRA labeled hairpin DNA F10T (unknown origin) assessed as change in melting temperature at 1 uM by FRET assay (reference value: 59.1 degreeC)
SiHa [18] = assay: Induction of apoptosis in human SiHa cells assessed as necrotic cells at 0.6 uM after 24 hrs by annexin V/FITC-propidium iodide staining-based flow cytometric method ( Rvb = 0.1%); type: functional
[19] = Stabilization of c-myc promoter i-motif DNA Py33 (unknown origin) assessed as increase in slower migration band incubated overnight by silver staining based PAGE analysis
Procedure, shortened: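 Py33 (3 µM) co-annealed with increasing ligand in 1× BPES pH 6.8 at 95 °C for 5 min, cooled, held at 4 °C overnight. Run on native 20% acrylamide in 1× TBE at 140 V for 5 h at 5 °C, then silver-stained.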

SiHa [20] = assay: Inhibition of c-myc transcription in human SiHa cells harboring c-myc deleted promoter G-quadruplex/i-motif (unknown origin) assessed as decrease in ratio of renilla/firefly luciferase activity at 0.025 to 0.1 uM after 48 hrs by dual-luciferase reporter assay; type: functional, cell-based; conditions: dose microM 0.025-0.1, time 48.0 hrs
Procedure, shortened: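 Psicheck2 plasmid carrying deleted c-myc promoter (lacking NHE III₁ G/C-rich sequence), 200 ng, lipofected into SiHa cells. Compound added 8 h post-transfection, cells kept 48 h at 37 °C, washed with ice-cold PBS, then Renilla/Firefly luciferase activity ratio measured with a dual-luciferase kit.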

Raji = assay: Antiproliferative activity against human Raji cells after 48 hrs by MTT assay; type: functional, cell-based
Quadruplex DNA [21] = assay: Binding affinity to c-myc promoter G-quadruplex/i-motif in human SiHa cells assessed as reduction in c-myc mRNA level at 5 uM incubated for 24 hrs by qRT-PCR analysis; type: cell-based; set-up: scale not given: the % may be the effect or the level left

Activity (Quadruplex DNA [3]): Active | Kd [5]: 2.4 µM | Kd (dsDNA): 18.5 µM | Activity [14]: Active | ΔTm [17]: 4.5 °C | Activity [19]: Dose-dependent effect
SMILES: Cc1ccc2nc3ccc(C)cc3c(NCCCNCCNCCCNc3c4cc(C)ccc4nc4ccc(C)cc34)c2c1
Activity (Quadruplex DNA [1]): < 92.2% | Activity [2]: Non-Toxic | Activity (SiHa [4]): Dose-dependent effect | Activity (Quadruplex DNA [6]): Dose-dependent effect | Activity (SiHa [7]): 27.5% | Activity (SiHa [8]): Dose-dependent effect | Activity (SiHa [9]): 16.96% | Activity (SiHa [10]): Dose-dependent effect | Activity (SiHa [11]): 13.58% | Activity (Quadruplex DNA [12]): 40.1% | Activity (SiHa [13]): 34.13% | Activity (Quadruplex DNA [15]): < 73.9% | Activity (SiHa [16]): 55.4% | Activity (SiHa [18]): 0.5% | Activity (SiHa [20]): inactive | Activity (Raji): Active | Activity (Quadruplex DNA [21]): < 92.7%
